According to ChEMBL document CHEMBL5058577, “EUbOPEN Chemogenomics Library 2 (Multiplex)” (2022):

System: U2OS
Experiment: Multiplex assay against U2OS
Assay type: toxicity, cell-based
Conditions: human
Outline: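 Hoechst33342, BioTracker Green Microtubule Cytoskeleton Dye, MitoTracker Red and Annexin V Alexa Fluor 680 were added to live cells at seeding, and imaging on a CQ1 microscope at 37°C and 5% CO2 followed compound addition. Gating by CellPathfinder machine learning separated cells into Hoechst high-intensity objects or normal cells, then normal cells into healthy, pyknosed or fragmented nuclei, then pyknosed cells into mitotic or apoptotic. Per cents of healthy-nucleus cells are reported for the tubulin, mitochondrial-mass and membrane-permeability phenotypes.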

[1] = 12 h, 1 µM, compound concentration 1 uM, replicate 1
[2] = 12 h, 1 µM, compound concentration 1 uM, replicate 2
[3] = 12 h, 10 µM, compound concentration 10 uM, replicate 1
[4] = 12 h, 10 µM, compound concentration 10 uM, replicate 2
[5] = 24 h, 1 µM, compound concentration 1 uM, replicate 1
[6] = 24 h, 1 µM, compound concentration 1 uM, replicate 2
[7] = 24 h, 10 µM, compound concentration 10 uM, replicate 1
[8] = 24 h, 10 µM, compound concentration 10 uM, replicate 2
[9] = 48 h, 1 µM, compound concentration 1 uM, replicate 1
[10] = 48 h, 1 µM, compound concentration 1 uM, replicate 2
[11] = 48 h, 10 µM, compound concentration 10 uM, replicate 1
[12] = 48 h, 10 µM, compound concentration 10 uM, replicate 2

## CSc1ccccc1N1CCN(CCCCCC(=O)NC2CCCc3ccccc32)CC1.Cl (configuration not stated)
[1]
  Population Apoptotic (%): 62%
  Population Fragmented Nuclei (%): 22%
  Population Healthy Nuclei (%): 61%
  Population Hoechst High Intensity Objects (%): 9%
  Population Membrane Permeable-Phenotype (%): 73%
  Population Mitochondria Different-Phenotype (%): 71%
  Population Mitotic Cells (%): 37%
  Population Normal (%): 90%
  Population Pyknosed Nuclei (%): 15%
  Population Tubulin-Different-Phenotype (%): 88%
  Total Cell Count: 222
[2]
  Population Apoptotic (%): 36%
  Population Fragmented Nuclei (%): 24%
  Population Healthy Nuclei (%): 63%
  Population Hoechst High Intensity Objects (%): 3%
  Population Membrane Permeable-Phenotype (%): 51%
  Population Mitochondria Different-Phenotype (%): 85%
  Population Mitotic Cells (%): 63%
  Population Normal (%): 96%
  Population Pyknosed Nuclei (%): 11%
  Population Tubulin-Different-Phenotype (%): 72%
  Total Cell Count: 101
[3]
  Population Apoptotic (%): 70%
  Population Fragmented Nuclei (%): 41%
  Population Healthy Nuclei (%): 39%
  Population Hoechst High Intensity Objects (%): 8%
  Population Membrane Permeable-Phenotype (%): 67%
  Population Mitochondria Different-Phenotype (%): 90%
  Population Mitotic Cells (%): 29%
  Population Normal (%): 91%
  Population Pyknosed Nuclei (%): 18%
  Population Tubulin-Different-Phenotype (%): 96%
  Total Cell Count: 221
[4]
  Population Apoptotic (%): 84%
  Population Fragmented Nuclei (%): 23%
  Population Healthy Nuclei (%): 55%
  Population Hoechst High Intensity Objects (%): 4%
  Population Membrane Permeable-Phenotype (%): 60%
  Population Mitochondria Different-Phenotype (%): 92%
  Population Mitotic Cells (%): 16%
  Population Normal (%): 95%
  Population Pyknosed Nuclei (%): 21%
  Population Tubulin-Different-Phenotype (%): 98%
  Total Cell Count: 125
[5]
  Population Apoptotic (%): 54%
  Population Fragmented Nuclei (%): 22%
  Population Healthy Nuclei (%): 60%
  Population Hoechst High Intensity Objects (%): 6%
  Population Membrane Permeable-Phenotype (%): 63%
  Population Mitochondria Different-Phenotype (%): 63%
  Population Mitotic Cells (%): 45%
  Population Normal (%): 94%
  Population Pyknosed Nuclei (%): 17%
  Population Tubulin-Different-Phenotype (%): 75%
  Total Cell Count: 250
[6]
  Population Apoptotic (%): 58%
  Population Fragmented Nuclei (%): 25%
  Population Healthy Nuclei (%): 58%
  Population Hoechst High Intensity Objects (%): 2%
  Population Membrane Permeable-Phenotype (%): 46%
  Population Mitochondria Different-Phenotype (%): 74%
  Population Mitotic Cells (%): 41%
  Population Normal (%): 97%
  Population Pyknosed Nuclei (%): 15%
  Population Tubulin-Different-Phenotype (%): 63%
  Total Cell Count: 111
[7]
  Population Apoptotic (%): 89%
  Population Fragmented Nuclei (%): 44%
  Population Healthy Nuclei (%): 28%
  Population Hoechst High Intensity Objects (%): 6%
  Population Membrane Permeable-Phenotype (%): 79%
  Population Mitochondria Different-Phenotype (%): 81%
  Population Mitotic Cells (%): 10%
  Population Normal (%): 93%
  Population Pyknosed Nuclei (%): 26%
  Population Tubulin-Different-Phenotype (%): 91%
  Total Cell Count: 219
[8]
  Population Apoptotic (%): 94%
  Population Fragmented Nuclei (%): 19%
  Population Healthy Nuclei (%): 44%
  Population Hoechst High Intensity Objects (%): 10%
  Population Membrane Permeable-Phenotype (%): 90%
  Population Mitochondria Different-Phenotype (%): 56%
  Population Mitotic Cells (%): 5%
  Population Normal (%): 89%
  Population Pyknosed Nuclei (%): 37%
  Population Tubulin-Different-Phenotype (%): 97%
  Total Cell Count: 112
[9]
  Population Apoptotic (%): 64%
  Population Fragmented Nuclei (%): 25%
  Population Healthy Nuclei (%): 53%
  Population Hoechst High Intensity Objects (%): 8%
  Population Membrane Permeable-Phenotype (%): 42%
  Population Mitochondria Different-Phenotype (%): 56%
  Population Mitotic Cells (%): 35%
  Population Normal (%): 91%
  Population Pyknosed Nuclei (%): 21%
  Population Tubulin-Different-Phenotype (%): 50%
  Total Cell Count: 272
[10]
  Population Apoptotic (%): 95%
  Population Fragmented Nuclei (%): 28%
  Population Healthy Nuclei (%): 52%
  Population Hoechst High Intensity Objects (%): 5%
  Population Membrane Permeable-Phenotype (%): 41%
  Population Mitochondria Different-Phenotype (%): 63%
  Population Mitotic Cells (%): 4%
  Population Normal (%): 94%
  Population Pyknosed Nuclei (%): 18%
  Population Tubulin-Different-Phenotype (%): 44%
  Total Cell Count: 137
[11]
  Population Apoptotic (%): 98%
  Population Fragmented Nuclei (%): 43%
  Population Healthy Nuclei (%): 18%
  Population Hoechst High Intensity Objects (%): 15%
  Population Membrane Permeable-Phenotype (%): 77%
  Population Mitochondria Different-Phenotype (%): 33%
  Population Mitotic Cells (%): 1%
  Population Normal (%): 84%
  Population Pyknosed Nuclei (%): 38%
  Population Tubulin-Different-Phenotype (%): 75%
  Total Cell Count: 232
[12]
  Population Apoptotic (%): 100%
  Population Fragmented Nuclei (%): 25%
  Population Healthy Nuclei (%): 20%
  Population Hoechst High Intensity Objects (%): 11%
  Population Membrane Permeable-Phenotype (%): 85%
  Population Mitochondria Different-Phenotype (%): 45%
  Population Mitotic Cells (%): 0%
  Population Normal (%): 88%
  Population Pyknosed Nuclei (%): 54%
  Population Tubulin-Different-Phenotype (%): 95%
  Total Cell Count: 109
